In ChEMBL document CHEMBL3784976 (J Med Chem, 2016):

What was measured:
[1] = test system: Rattus norvegicus; assay: fCmax in rat at 30 mg/kg, po; type: ADME, organism-based; settings: in vivo
Summary of the method: (§1)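 Rats dosed orally at 30 mg/kg, or 10 mg/kg for one analogue, in 1% Tween 80/2% HPMC/97% water with methanesulfonic acid, pH 2.2.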

[2] = Cmax in rat at 30 mg/kg, po; type: ADME, organism-based; set-up: dose 30 mg/kg, route oral; settings: in vivo
Summary of the method: (§2)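 Rat oral PK at 30 mg/kg (10 mg/kg for one analogue) in 1% Tween 80/2% HPMC/97% water with methanesulfonic acid, pH 2.2.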

[3] = Fraction unbound in rat plasma; type: ADME, cell-free
[4] = target: T1, Transient receptor potential cation channel subfamily A member 1 (Homo sapiens, UniProt O75762); assay: Antagonist activity at human TRPA1 expressed in tetracycline-inducible T-REx expression system transfected CHO cells assessed as inhibition of AITC-induced Ca2+ influx preincubated for 2 mins followed by AITC addition measured for 2 mins by Fluo-4 dye based FLIPR assay; type: cell-based
T1 sequence (O75762 whole entry): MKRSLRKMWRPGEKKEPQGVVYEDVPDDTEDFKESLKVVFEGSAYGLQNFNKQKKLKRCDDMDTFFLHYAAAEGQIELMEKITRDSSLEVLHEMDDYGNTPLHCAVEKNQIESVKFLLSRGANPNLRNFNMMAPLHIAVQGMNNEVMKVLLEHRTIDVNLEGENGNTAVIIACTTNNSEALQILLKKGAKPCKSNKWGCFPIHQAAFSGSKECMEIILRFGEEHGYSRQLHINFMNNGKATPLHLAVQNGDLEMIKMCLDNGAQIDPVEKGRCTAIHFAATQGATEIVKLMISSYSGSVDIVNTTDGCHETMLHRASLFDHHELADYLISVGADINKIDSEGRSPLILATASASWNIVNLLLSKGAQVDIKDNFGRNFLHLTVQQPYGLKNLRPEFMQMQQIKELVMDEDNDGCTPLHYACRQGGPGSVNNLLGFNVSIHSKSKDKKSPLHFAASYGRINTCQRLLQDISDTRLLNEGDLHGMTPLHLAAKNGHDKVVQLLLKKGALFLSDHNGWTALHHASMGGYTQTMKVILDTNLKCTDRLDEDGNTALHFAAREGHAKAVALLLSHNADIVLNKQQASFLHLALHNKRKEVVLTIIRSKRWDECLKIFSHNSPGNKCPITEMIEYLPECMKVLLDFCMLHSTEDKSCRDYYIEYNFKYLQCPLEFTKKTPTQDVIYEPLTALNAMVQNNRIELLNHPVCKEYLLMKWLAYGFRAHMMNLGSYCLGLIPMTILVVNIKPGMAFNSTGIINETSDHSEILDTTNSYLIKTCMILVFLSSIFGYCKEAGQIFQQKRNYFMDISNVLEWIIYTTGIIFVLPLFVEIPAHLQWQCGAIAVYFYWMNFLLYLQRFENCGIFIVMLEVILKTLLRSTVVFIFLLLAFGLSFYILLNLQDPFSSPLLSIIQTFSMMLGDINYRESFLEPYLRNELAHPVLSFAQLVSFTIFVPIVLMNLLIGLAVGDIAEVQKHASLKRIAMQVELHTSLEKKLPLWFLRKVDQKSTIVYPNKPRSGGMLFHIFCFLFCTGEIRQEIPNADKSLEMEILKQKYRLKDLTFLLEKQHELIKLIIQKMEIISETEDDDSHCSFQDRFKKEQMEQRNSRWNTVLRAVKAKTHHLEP

[5] = target: T2, Transient receptor potential cation channel subfamily A member 1 (Rattus norvegicus, UniProt Q6RI86); assay: Antagonist activity at rat TRPA1 expressed in tetracycline-inducible T-REx expression system transfected CHO cells assessed as inhibition of AITC-induced Ca2+ influx preincubated for 2 mins followed by AITC addition measured for 2 mins by Fluo-4 dye based FLIPR assay; type: cell-based
T2 sequence (Q6RI86 whole entry): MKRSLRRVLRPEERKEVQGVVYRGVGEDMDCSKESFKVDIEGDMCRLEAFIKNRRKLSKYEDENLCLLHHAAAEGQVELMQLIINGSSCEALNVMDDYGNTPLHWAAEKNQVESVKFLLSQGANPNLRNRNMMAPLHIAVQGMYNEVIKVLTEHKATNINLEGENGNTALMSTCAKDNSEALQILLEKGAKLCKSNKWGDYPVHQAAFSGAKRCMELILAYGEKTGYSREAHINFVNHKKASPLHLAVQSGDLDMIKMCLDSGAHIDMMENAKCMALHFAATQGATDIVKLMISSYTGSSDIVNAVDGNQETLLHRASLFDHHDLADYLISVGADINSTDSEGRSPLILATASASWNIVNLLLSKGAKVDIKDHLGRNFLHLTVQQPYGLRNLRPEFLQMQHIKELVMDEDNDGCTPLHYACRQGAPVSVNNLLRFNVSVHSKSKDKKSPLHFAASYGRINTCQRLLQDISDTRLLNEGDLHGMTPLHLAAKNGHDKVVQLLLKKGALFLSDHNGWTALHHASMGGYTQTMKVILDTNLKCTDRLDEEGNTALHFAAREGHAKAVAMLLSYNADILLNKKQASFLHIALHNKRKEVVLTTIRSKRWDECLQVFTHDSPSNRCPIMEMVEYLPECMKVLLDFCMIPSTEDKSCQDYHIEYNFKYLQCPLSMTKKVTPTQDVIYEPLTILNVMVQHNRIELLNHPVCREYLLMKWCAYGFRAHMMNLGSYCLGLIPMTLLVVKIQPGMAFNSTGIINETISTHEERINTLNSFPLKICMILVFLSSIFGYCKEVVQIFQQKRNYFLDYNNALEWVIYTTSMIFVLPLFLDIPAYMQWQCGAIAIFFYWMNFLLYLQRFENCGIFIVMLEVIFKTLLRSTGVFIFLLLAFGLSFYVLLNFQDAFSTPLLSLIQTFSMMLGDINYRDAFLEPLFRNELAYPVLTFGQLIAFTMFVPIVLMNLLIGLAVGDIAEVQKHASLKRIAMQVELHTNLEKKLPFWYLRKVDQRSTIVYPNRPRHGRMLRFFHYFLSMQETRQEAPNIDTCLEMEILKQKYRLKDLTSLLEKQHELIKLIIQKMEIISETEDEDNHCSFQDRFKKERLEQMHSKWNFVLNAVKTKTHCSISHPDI

[6] = Apparent intrinsic clearance in rat liver microsomes; type: ADME; settings: read-out: CLH(app)
[7] = Apparent intrinsic clearance in human liver microsomes; type: ADME; settings: read-out: CLH(app)
[8] = target: T2, Transient receptor potential cation channel subfamily A member 1; assay: Antagonist activity at rat TRPA1 expressed in tetracycline-inducible T-REx expression system transfected CHO cells assessed as inhibition of AITC-induced 45Ca2+ uptake preincubated for 1 min followed by AITC addition measured after 12 mins; type: cell-based
[9] = target: T1, Transient receptor potential cation channel subfamily A member 1; assay: Antagonist activity at human TRPA1 expressed in tetracycline-inducible T-REx expression system transfected CHO cells assessed as inhibition of AITC-induced 45Ca2+ uptake preincubated for 1 min followed by AITC addition measured after 12 mins; type: cell-based
[10] = target: T2, Transient receptor potential cation channel subfamily A member 1; assay: Agonist activity at rat TRPA1 expressed in tetracycline-inducible T-REx expression system transfected CHO cells by 45Ca2+ uptake assay; type: cell-based
[11] = target: T1, Transient receptor potential cation channel subfamily A member 1; assay: Agonist activity at human TRPA1 expressed in tetracycline-inducible T-REx expression system transfected CHO cells by 45Ca2+ uptake assay; type: cell-based
[12] = Clearance in rat at 0.5 mg/kg, iv as single dose; type: ADME, organism-based; settings: in vivo
[13] = test system: Rattus norvegicus; assay: Unbound clearance in rat at 0.5 mg/kg, iv as single dose; type: ADME, organism-based; settings: in vivo
Summary of the method: (§3)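 Single intravenous dose of 0.5 mg/kg given to rats, formulated in 100% DMSO.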

[14] = Volume of distribution at steady state in rat at 0.5 mg/kg, iv as single dose; type: ADME, organism-based; settings: in vivo, read-out: Vdss; summary of the method: as §3
[15] = Half life in rat at 0.5 mg/kg, iv administered as single dose; type: ADME, organism-based; settings: in vivo; summary of the method: as §3
[16] = AUC (infinity) in rat at 30 mg/kg, po; type: ADME, organism-based; set-up: dose 30 mg/kg, time infinity, route oral; settings: in vivo; summary of the method: as §2
[17] = Tmax in rat at 30 mg/kg, po; type: ADME, organism-based; settings: in vivo; summary of the method: as §1
[18] = Half life in rat at 30 mg/kg, po; type: ADME, organism-based; settings: in vivo; summary of the method: as §1
[19] = Oral bioavailability in rat at 30 mg/kg; type: ADME, organism-based; settings: in vivo; summary of the method: as §1
[20] = Ratio of fCmax in rat at 30 mg/kg, po to IC50 for rat TRPA1 expressed in tetracycline-inducible T-REx expression system transfected CHO cells by 45Ca2+ uptake assay
[21] = target: T1, Transient receptor potential cation channel subfamily A member 1; assay: Agonist activity at human TRPA1 expressed in tetracycline-inducible T-REx expression system transfected CHO cells assessed as increase in Ca2+ influx measured for 2 mins by Fluo-4 dye based FLIPR assay; type: cell-based
Summary of the method: (§4)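 FLIPR Tetra Ca2+ flux with Fluo-4 NW dye plus probenecid. Cells were seeded 24 h ahead in medium with […]. Dye loading ran 30 min at 37 °C, then 30 min at RT. Compound was added and agonist signal read for 2 min. Data were expressed as POC of DMSO (low) vs saturating AITC (high: 15 μM human, 200 μM rat) and fitted to a four-parameter equation.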

[22] = target: T2, Transient receptor potential cation channel subfamily A member 1; assay: Agonist activity at rat TRPA1 expressed in tetracycline-inducible T-REx expression system transfected CHO cells assessed as increase in Ca2+ influx measured for 2 mins by Fluo-4 dye based FLIPR assay; type: cell-based; summary of the method: as §4
[23] = target: Transient receptor potential cation channel subfamily V member 1 (Homo sapiens, UniProt Q8NER1); assay: Antagonist activity at human TRPV1 expressed in CHO cells assessed as inhibition of capsaicin-induced Ca2+ influx preincubated for 2.5 mins followed by capsaicin addition measured for 1 min by luminescence assay; type: cell-based
Sequence of Transient receptor potential cation channel subfamily V member 1 (Q8NER1 whole entry): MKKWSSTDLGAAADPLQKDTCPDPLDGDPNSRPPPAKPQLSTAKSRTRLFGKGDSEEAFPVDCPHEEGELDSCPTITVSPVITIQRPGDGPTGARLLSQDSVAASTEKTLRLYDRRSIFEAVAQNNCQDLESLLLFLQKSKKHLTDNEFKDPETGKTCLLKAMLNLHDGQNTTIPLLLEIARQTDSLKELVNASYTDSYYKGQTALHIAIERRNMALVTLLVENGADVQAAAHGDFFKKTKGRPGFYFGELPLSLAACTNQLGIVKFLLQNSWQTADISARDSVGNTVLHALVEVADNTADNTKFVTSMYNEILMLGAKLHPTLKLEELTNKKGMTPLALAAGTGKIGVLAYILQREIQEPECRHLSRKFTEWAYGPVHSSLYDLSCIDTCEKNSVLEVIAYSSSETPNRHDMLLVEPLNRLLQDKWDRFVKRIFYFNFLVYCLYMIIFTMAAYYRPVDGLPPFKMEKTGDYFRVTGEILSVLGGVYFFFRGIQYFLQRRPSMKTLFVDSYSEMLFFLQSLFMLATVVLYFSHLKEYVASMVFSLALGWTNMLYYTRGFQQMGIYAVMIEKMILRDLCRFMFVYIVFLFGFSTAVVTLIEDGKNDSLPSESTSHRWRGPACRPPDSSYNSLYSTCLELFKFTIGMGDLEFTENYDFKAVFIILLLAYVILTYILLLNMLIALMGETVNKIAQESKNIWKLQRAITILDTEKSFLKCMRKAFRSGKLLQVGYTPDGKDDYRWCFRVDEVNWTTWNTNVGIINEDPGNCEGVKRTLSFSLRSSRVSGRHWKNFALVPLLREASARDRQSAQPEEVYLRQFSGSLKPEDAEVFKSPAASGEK

[24] = target: Transient receptor potential cation channel subfamily V member 3 (Rattus norvegicus); assay: Antagonist activity at rat TRPV3 expressed in tetracycline-inducible T-REx expression system transfected CHO cells assessed as inhibition of […]-induced Ca2+ influx preincubated for 1 min followed by […] addition measured for 1 min by luminescence assay
[25] = AUC (infinity) in rat at 10 mg/kg, po; type: ADME, organism-based; set-up: dose 10 mg/kg, time infinity, route oral; settings: in vivo; summary of the method: as §2
[26] = test system: Rattus norvegicus; assay: fCmax in rat at 10 mg/kg, po; type: ADME, organism-based; settings: in vivo; summary of the method: as §1
[27] = Tmax in rat at 10 mg/kg, po; type: ADME, organism-based; settings: in vivo; summary of the method: as §1
[28] = Half life in rat at 10 mg/kg, po; type: ADME, organism-based; settings: in vivo; summary of the method: as §1
[29] = Cmax in rat at 10 mg/kg, po; type: ADME, organism-based; set-up: dose 10 mg/kg, route oral; settings: in vivo; summary of the method: as §2
[30] = Ratio of fCmax in rat at 10 mg/kg, po to IC50 for rat TRPA1 expressed in tetracycline-inducible T-REx expression system transfected CHO cells by 45Ca2+ uptake assay
Summary of the method: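 Rat oral PK dosed at 10 mg/kg in 1% Tween 80/2% HPMC/97% water/methanesulfonic acid pH 2.2. Unbound Cmax divided by rat TRPA1 45Ca2+ IC50.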

[31] = test system: Liver microsome; assay: Drug metabolism in rat liver microsomes assessed as 3-((3-(2-(4-Chlorophenyl)-2-hydroxyethyl)-1,2,4-oxadiazol-5-yl)-methyl)pyrido[2,3-d]pyrimidin-4(3H)-one formation; type: ADME
[32] = test system: Liver microsome; assay: Drug metabolism in human liver microsomes assessed as 3-((3-(2-(4-Chlorophenyl)-2-hydroxyethyl)-1,2,4-oxadiazol-5-yl)-methyl)pyrido[2,3-d]pyrimidin-4(3H)-one formation; type: ADME

Row | Compound | IC50 [4] | IC50 [5] | microsomal CLint [6] | microsomal CLint [7] | further results
1 | O=c1c2cccnc2ncn1Cc1noc(CCc2ccc(Cl)cc2)n1 | 156 nM | 89 nM | 122 µL/min/mg | 35 µL/min/mg | fCmax [1]: 1 µM; Cmax [2]: 10.3 µM; fraction unbound [3]: 0.093; IC50 [8]: 411 nM; IC50 [9]: 1580 nM; EC50 [10]: > 40000 nM; EC50 [11]: > 40000 nM; clearance [12]: 36.7 mL/min/kg; CL free [13]: 400 mL/min/kg; Vd [14]: 1 L/kg; half-life [15]: 0.4 h; AUC(0-inf) [16]: 19.2 µM·h; Tmax [17]: 0.5 h; half-life [18]: 4 h; bioavailability [19]: 52%; Ratio [20]: 3
2 | C/C(=C\c1nc(Cn2cnc3ncccc3c2=O)no1)c1ccc(Cl)cc1 |  |  |  |  | fCmax [1]: 0.1 µM; Cmax [2]: 8 µM; fraction unbound [3]: 0.012; Vd [14]: 1.4 L/kg; half-life [15]: 4.2 h; AUC(0-inf) [16]: 94.9 µM·h; Tmax [17]: 2.7 h; half-life [18]: 5.1 h; bioavailability [19]: 32%
3 | Cc1cccc2c(=O)n(CC(=O)NCCc3ccccc3)cnc12 | > 8330 nM |  |  |  | 
4 | Cc1cccc2c(=O)n(CC(=O)NCCc3ccc(Cl)cc3)cnc12 | 802 nM | 358 nM | 706 µL/min/mg | 224 µL/min/mg | 
5 | Cc1cccc2ncn(CC(=O)NCCc3ccc(Cl)cc3)c(=O)c12 | 70 nM | 112 nM | 736 µL/min/mg | 301 µL/min/mg | 
6 | O=C(Cn1cnc2cnccc2c1=O)NCCc1ccc(Cl)cc1 | 1710 nM | 1080 nM | 179 µL/min/mg | 14 µL/min/mg | 
7 | COc1ccccc1CCNC(=O)Cn1cnc2c(C)cccc2c1=O | > 16700 nM | > 16700 nM |  |  | 
8 | Cc1ccc2ncn(CC(=O)NCCc3ccc(Cl)cc3)c(=O)c2c1 | 265 nM | 287 nM |  |  | 
9 | C/C(=C\c1noc(Cn2cnc3ncn(C)c3c2=O)n1)c1ccc(Cl)cc1 | 71 nM | 75 nM | < 14 µL/min/mg | < 14 µL/min/mg | fraction unbound [3]: 0.033; AUC(0-inf) [25]: 117 µM·h; fCmax [26]: 0.2 µM; Tmax [27]: 2 h; half-life [28]: 10 h; Cmax [29]: 6.5 µM; Ratio [30]: 4; IC50 [8]: 55 nM; IC50 [9]: 63 nM; EC50 [10]: > 40000 nM; EC50 [11]: > 40000 nM
10 | O=c1c2cccnc2ncn1Cc1nc(CCc2ccc(Cl)cc2)no1 | 41 nM | 21 nM | 131 µL/min/mg | 32 µL/min/mg | fraction unbound [3]: 0.144; Drug metabolism [31]: metabolite_detected; Drug metabolism [32]: metabolite_detected; IC50 [8]: 120 nM; IC50 [9]: 376 nM; EC50 [10]: > 40000 nM; EC50 [11]: > 40000 nM; clearance [12]: 98.3 mL/min/kg; Vd [14]: 2 L/kg; half-life [15]: 0.3 h
11 | O=C(Cn1cnc2ncccc2c1=O)NCCc1ccc(Cl)cc1 | 1180 nM | 1170 nM | 18 µL/min/mg | < 14 µL/min/mg | 

Continued, in another order:

Row | IC50 [4] | IC50 [5] | microsomal CLint [6] | microsomal CLint [7] | Compound | further results
12 | 1330 nM | 791 nM | 186 µL/min/mg | 40 µL/min/mg | O=C(Cn1cnc2c(F)cccc2c1=O)NCCc1ccc(Cl)cc1 | 
13 | 1460 nM | 2150 nM | 455 µL/min/mg | 34 µL/min/mg | COc1cccc2c(=O)n(CC(=O)NCCc3ccc(Cl)cc3)cnc12 | 
14 | > 16700 nM | > 16700 nM |  |  | COc1cccc(CCNC(=O)Cn2cnc3c(C)cccc3c2=O)c1 | 
15 | 16 nM | 35 nM | > 399 µL/min/mg | 340 µL/min/mg | Cc1ccnc2ncn(Cc3nc(CCc4ccc(Cl)cc4)no3)c(=O)c12 | 
16 | 41 nM | 31 nM | 94 µL/min/mg | 56 µL/min/mg | O=c1c2cccnc2ncn1Cc1nc(CC(F)c2ccc(Cl)cc2)no1 (racemic) | 
17 | > 4200 nM | > 16700 nM | 829 µL/min/mg | 144 µL/min/mg | Cc1ccc2c(=O)n(CC(=O)NCCc3ccc(Cl)cc3)cnc2c1 | 
18 | 211 nM | 136 nM | 44 µL/min/mg | 19 µL/min/mg | Cn1cnc2ncn(Cc3noc(CCc4ccc(Cl)cc4)n3)c(=O)c21 | 
19 | 286 nM | 306 nM | > 399 µL/min/mg | 397 µL/min/mg | O=C(Cn1cnc2c(C(F)(F)F)cccc2c1=O)NCCc1ccc(Cl)cc1 | 
20 | 201 nM | 56 nM | 297 µL/min/mg | 49 µL/min/mg | N#Cc1cccc2c(=O)n(CC(=O)NCCc3ccc(Cl)cc3)cnc12 | 
21 | 165 nM | 274 nM | < 14 µL/min/mg | 76 µL/min/mg | C/C(=C\c1nc(Cn2cnc3ncn(C)c3c2=O)no1)c1ccc(Cl)cc1 | 
22 | 685 nM | 142 nM | > 399 µL/min/mg | 194 µL/min/mg | Cc1cccc2c(=O)n(CC(=O)NCCc3ccc(OC(F)F)cc3)cnc12 | EC50 [21]: > 25000 nM; EC50 [22]: > 25000 nM; IC50 [23]: > 20000 nM; IC50 [8]: 2620 nM; IC50 [9]: 6270 nM; EC50 [10]: > 47000 nM; EC50 [11]: > 47000 nM; IC50 [24]: > 20000 nM
23 | > 16700 nM |  | 104 µL/min/mg | 31 µL/min/mg | O=C(Cn1cnc2ccccc2c1=O)NCCc1ccc(Cl)cc1 | 
24 |  | 1370 nM |  |  | COc1ccc(CCNC(=O)Cn2cnc3c(C)cccc3c2=O)cc1 | 
